Bioassay records as filed in PubChem.
Sampled rows, rich in hits. Any-hit rate of the full collection: about 2.6%.
Scp1 inh: inhibitors of human Scp-1 phosphatase. Q9GZU7. Recombinant Scp1, phosphopeptide, malachite green phosphate absorbance. inhibition, % at 20 µM. hit rate 0.88% among 340,000;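 active = inhibition above about 50% at 20 µM, limit read from the data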
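Test system – truncated SCP-1 phosphatase (76-261aa) · Reagent – Phosphorylated 17-residue peptide substrate · Incubation – 45 min room-temperature reaction, 5 min colour, 30 min stabiliser · Detection – colorimetric phosphate reagent with accelerator and stabiliser, absorbance at 630 nm · Measure – % inhibition at 20 µM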
LMPTP inh: blocks human LMPTP phosphatase | P24666 | recombinant LMPTP-A, OMFP fluorogenic substrate, fluorescence intensity | hit rate 0.22% among 360,000 | inhibition, % at 20 µM | AID 651560;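 active = compounds that cut the enzyme signal by at least half of the control window in the single-dose screen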
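Test system: LMPTP-A phosphatase enzyme. Amount: LMPTP-A at 0.625 nM final in the reaction. Reagent: OMFP substrate, 400 µM final. Times: 50 min at room temperature. Signal: endpoint fluorescence intensity from OMFP dephosphorylation. Read-out basis: % inhibition. Benchmarks: no-enzyme and uninhibited controls.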
NadD inh: NadD (S. aureus) enzyme inhibition; purified NadD enzyme, colorimetric absorbance read-out; inhibition, % at 20 µM; hit rate 0.78% among 360,000; AID 602399; in the data active = inhibition above about 26%
STEP inh: inhibitors of human striatal-enriched phosphatase STEP | AID 588621 | inhibition, % at 20 µM | hit rate 0.25% among 360,000 | recombinant STEP, OMFP fluorogenic substrate, fluorescence;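 active = inhibition at 20 µM, scaled per plate between control wells, above about 37%, limit read from the data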
Target sequence (P54829 whole entry, looked up): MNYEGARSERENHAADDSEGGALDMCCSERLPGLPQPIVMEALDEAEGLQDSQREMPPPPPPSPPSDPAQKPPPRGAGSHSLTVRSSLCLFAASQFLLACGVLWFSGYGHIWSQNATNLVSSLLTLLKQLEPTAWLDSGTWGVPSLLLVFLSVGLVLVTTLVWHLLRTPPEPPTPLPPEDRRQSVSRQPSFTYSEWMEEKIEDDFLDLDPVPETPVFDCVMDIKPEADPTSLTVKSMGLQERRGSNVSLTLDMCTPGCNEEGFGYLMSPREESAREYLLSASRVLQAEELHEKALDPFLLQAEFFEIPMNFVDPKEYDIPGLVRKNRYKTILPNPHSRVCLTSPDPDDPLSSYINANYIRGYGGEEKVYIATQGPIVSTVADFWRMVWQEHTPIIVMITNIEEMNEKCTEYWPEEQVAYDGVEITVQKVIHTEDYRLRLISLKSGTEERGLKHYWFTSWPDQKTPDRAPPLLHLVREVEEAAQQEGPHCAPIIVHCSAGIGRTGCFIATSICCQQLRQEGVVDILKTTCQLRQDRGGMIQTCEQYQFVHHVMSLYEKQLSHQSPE
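Assay system: isolated STEP enzyme / Timing: 20 min at room temperature, dark / Doses: 20 µM, 1% DMSO / Technique: fluorescence intensity, excitation 480 nm, emission 540 nm / Reagent: fluorogenic phosphatase substrate OMFP at 25 µM final / Measure: percent inhibition scaled to no-enzyme and uninhibited-enzyme controls, plate-pattern corrected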
rCAG RNA binder: molecules binding r(CAG) RNA repeats. r(CAG) RNA repeat, TO-PRO-1 dye displacement fluorescence. inhibition, % at 3 µM. hit rate 1.3% among 370,000. AID 651821;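 active = inhibition above the plate cutoff, the mean of all test compounds on that plate plus 3 SD, cut at about 35% in these data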;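 also: higher means more dye released from RNA so lower well fluorescence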
NadD inh conf: NadD (S. aureus) inhibition, single concentration confirmation. shares compounds with NadD inh. purified S. aureus NadD, colorimetric enzyme assay. inhibition, % at 20 µM. hit rate 13% among 2,000. AID 624309; in the data active = inhibition mostly above about 42%, no sharp cut-off; inactive = mostly below about 42%
rCAG bind conf: r(CAG) RNA repeat binding, confirmation; shares compounds with rCAG RNA binder; TO-PRO-1 dye displacement fluorescence; inhibition, % at 3 µM; hit rate 70% among 4,300; AID 652065;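 active = inhibition above a per-plate cutoff, the mean inhibition of sample wells plus 3 SD, cut at about 35% in these data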;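 also: loss of TO-PRO-1 fluorescence as compound displaces dye from 1x1 AA loop RNA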
dCAG dye counter: disrupts DNA CAG TO-PRO-1 complex, flagging rCAG hits; shares compounds with rCAG RNA binder; d(CAG) DNA oligo TO-PRO-1 dye displacement, fluorescence; inhibition, % at 3 µM; hit rate 94% among 4,300;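 active = inhibition above its plate's cutoff, the mean test-well inhibition plus 3 SD, cut at about 4.8% in these data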;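 also: hits displace the dye from DNA and so lower well fluorescence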
dCAG dye DR: counter-screen for rCAG binders: inhibitors of DNA CAG TO-PRO-1 complex. shares compounds with rCAG RNA binder. DNA CAG/GTC duplex TO-PRO-1 dye displacement fluorescence. IC50, µM. hit rate 20% among 250; in the data active = IC50 below about 10 µM
Large screens that a line does not name were inactive (follow-up assays come after a bar, where shown).

CSc1ccc(C(c2c(C(=O)O)[nH]c3ccccc23)c2c(C(=O)O)[nH]c3ccccc23)cc1	NadD inh 37, rCAG RNA binder 89 | NadD inh conf 48 | rCAG bind conf 82 | dCAG dye counter 50
Cc1ccc(Nc2nnc(SCC(O)=C(C#N)c3nc4ccccc4[nH]3)s2)c(C)c1	NadD inh 30.5, rCAG RNA binder 57.5 | NadD inh conf 60.1 | rCAG bind conf 44.8 | dCAG dye counter 20.9
Nc1cccc2c(O)cccc12	none
O=C1OC(c2cccs2)=N/C1=C\c1ccc(-c2cccc(Cl)c2)o1	NadD inh 46.0, rCAG RNA binder 48.6 | NadD inh conf inactive | rCAG bind conf 40.2 | dCAG dye counter 12.1 | dCAG dye DR inactive
COC(=O)[C@@]12CCCCC3=C1N(CCC3)C(=O)[C@H]2CC(=O)N1CCCCC1	none (no result: Scp1 inh, LMPTP inh, NadD inh, STEP inh)
COc1cc(C#Cc2c(-c3cncn3C)n(C)c3ccc(-c4cnc(OC)nc4)cc23)cc(OC)c1	NadD inh 30, rCAG RNA binder 74 | NadD inh conf inactive | rCAG bind conf inactive | dCAG dye counter 10
C[C@H](O)[C@@H]1CN2CCc3c([nH]c4cccc(-c5ccccc5)c34)[C@@H]2C[C@@H]1N(C)CC1CCCCC1	none (no result: Scp1 inh, LMPTP inh, NadD inh, STEP inh)
COc1ccc(/C=N/NC(=O)c2nn(-c3ccc(Cl)cc3)c(=O)c3c(N)scc23)cc1	NadD inh 55.1, rCAG RNA binder 42.2 | NadD inh conf inactive | rCAG bind conf inactive | dCAG dye counter 17.9
Cc1cc(C)cc(NC(=S)N(Cc2cccc(Br)c2)CC2CCC(C(=O)O)CC2)c1 (centres undefined)	none
O=S1(=O)c2ccc(N3CCN(Cc4ccccc4F)CC3)cc2Oc2ccccc2CN1Cc1cn(Cc2cccc(F)c2)nn1	none (no result: Scp1 inh, LMPTP inh, NadD inh, STEP inh)
C=CCN1C(=O)[C@@H](CC(=O)N2CCSCC2)[C@]2(C(=O)OC)CCCCC=C12	none (no result: Scp1 inh, LMPTP inh, NadD inh, STEP inh)
O=C(COC(=O)c1cc(-c2ccco2)nc2ccccc12)NCc1ccc2c(c1)OCO2	NadD inh 43, rCAG RNA binder 38 | NadD inh conf inactive | rCAG bind conf inactive | dCAG dye counter 8.0
O=S1(=O)C=CCN1Cc1cn(Cc2cccc(C(F)(F)F)c2)nn1	none (no result: Scp1 inh, LMPTP inh, NadD inh, STEP inh)
COCc1cc(=O)n2[nH]c(-c3ccsc3-n3c(C)ccc3C)cc2n1	NadD inh 56, rCAG RNA binder 40 | NadD inh conf 43 | rCAG bind conf 39 | dCAG dye counter 17
COc1ccc(/C=N/NC(=O)c2nn(-c3ccccc3)c(=O)c3c(N)scc23)cc1	NadD inh 50.7, rCAG RNA binder 42.4 | NadD inh conf inactive | rCAG bind conf inactive | dCAG dye counter 17.9
CCOC(=O)c1ccc(-n2c(O)c(/C=N/NC(=O)C3COc4ccccc4O3)c3ccccc3c2=O)cc1 (centres undefined)	NadD inh 31, rCAG RNA binder 75 | NadD inh conf inactive | rCAG bind conf 79 | dCAG dye counter 42
COC(=O)C1CCN(C(=O)c2cc(-c3ccco3)nc3ccccc23)CC1	Scp1 inh 70, NadD inh 32, rCAG RNA binder 41 | NadD inh conf 56 | rCAG bind conf inactive | dCAG dye counter 15
Cc1ccccc1OCC(=O)N/N=C/c1ccc(Sc2nc3ccccc3s2)o1	none
O=C(O)CC/C(=C\c1cccc(NC(=O)c2ccccc2Cl)c1)c1nc2ccccc2s1	NadD inh 30.1, rCAG RNA binder 61.1 | NadD inh conf inactive | rCAG bind conf 73.0 | dCAG dye counter 26.6 | dCAG dye DR inactive
